Tests used:
[1] = tested on: Dengue virus type-2 (DENV2) in BHK-21 cells; assay: Cytopathic effect; format: cell-based; settings: DENV2-infected BHK-21 cells; concentrations within MNTD
Summary of the method: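 Maximal non-toxic dose in BHK-21 cells was first set by MTT. Cells were seeded at 1 × 10⁵/well and infected with DENV2 (MOI 0.02, DMEM with 2% FBS) for 1 h at 37 °C, 5% CO₂. At 1 h post-infection, compounds diluted in DMEM (2% FBS) within the non-toxic range were added, with castanospermine as the positive control. CPE was scored by phase-contrast microscopy, in triplicate.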

HaCaT cells = assay: MTT cytotoxicity assay; format: cell-based, human; settings: 100 µg/mL
Summary of the method: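 HaCaT keratinocytes were grown in DMEM with 10% FBS and 1% antibiotic-antimycotic at 37 °C, 5% CO₂. Cells were seeded at 1 × 10⁴/well for 24 h, then exposed to 1 to 100 µg/mL for 48 h, with 5-FU as the positive control and untreated cells as baseline. MTT (5 mg/mL) was added for 4 h, then SDS/DMF lysis buffer for 2 h, and plates read at 570 nm as percentage proliferation. Lower concentrations were retested to derive IC50 ± SE.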

BHK-21 cells = assay: MTT assay for Maximum Non-Toxic Dose; format: cell-based
[2] = DPPH free radical scavenging assay; format: physicochemical; settings: ascorbic acid as reference
Summary of the method: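 DPPH (4 mg/100 ml in methanol) was mixed with test compound or ascorbic acid at 1 to 500 µg/ml in methanol. The control was DPPH plus methanol, and methanol alone served as blank. Samples were incubated 20–30 min at 37 °C and the decrease in absorbance at 515 nm read. Percentage scavenging was calculated from control versus sample absorbance, in triplicate.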

SMILES | Inhibition / reduction in cytopathic effects [1] | Cell death (HaCaT cells) | Maximal non-toxic dose (MNTD) (BHK-21 cells) [µg/mL] | DPPH radical scavenging IC50 [2] [µg/mL]
Nc1cc(=O)oc2ccccc12 [Compound T1, 4-aminocoumarin] | did not exhibit significant inhibition of cytopathic effects | very low percentages of cell death | 2.5 | 
Cc1ccc(S(=O)(=O)[O-])cc1.Nc1c([I+]c2ccccc2)c(=O)oc2ccccc12 [Compound T2, 4-amino-3-phenyliodoniocoumarin tosylate] | up to 12% | more than 60% |  | ≥ 50
O=c1oc2ccccc2c(Nc2ccccc2)c1I [Compound T4, 3-iodo-4-phenylaminocoumarin] | up to 12% | more than 60% | 1 | 
O=c1cc(Nc2ccccc2)c2ccccc2o1 [Compound T5, 4-phenylaminocoumarin] | did not exhibit significant inhibition of cytopathic effects | very low percentages of cell death | 0.1 | 
O=c1oc2ccccc2c(N(c2ccccc2)c2ccccc2)c1I [Compound T6, 4-diphenylamino-3-iodocoumarin] | did not exhibit significant inhibition of cytopathic effects | very low percentages of cell death | 0.1 | 
O[C@H]1[C@H](O)[C@@H](O)CN2CC[C@H](O)[C@H]12 [castanospermine, reference compound] | 68% |  |  | 
